Laboratory results: ChEMBL document CHEMBL2384929, “Synthesis and biological evaluation of fluoro analogues of antimitotic phenstatin” (Bioorg Med Chem, 2013)
pIC50: −log10 of the molar value.

Tests used:
Ovis aries = species: Ovis aries; assay: Inhibition of sheep brain tubulin assembly at 100 uM by DAPI staining-based fluorescence assay
Summary of the method: (§1)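 Tubulin from sheep brain, purified by two assembly–disassembly cycles, at about 2–3 mg/mL in 0.1 M MES, 0.5 mM MgCl2, 1 mM EGTA, 1 mM GTP, pH 6.6. Assembly followed by DAPI fluorescence at 37 °C. Single-point inhibition tested at 100 µM. IC50 is the concentration halving the assembly rate relative to no compound, mean of two experiments, with reference inhibitors run the same day.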

RXF 393 = assay: Cytotoxicity against human RXF393 cells assessed as growth inhibition after 48 hrs by SRB assay; assay type: functional; details: RXF 393, 48 h
Summary of the method: (§2)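 Run in the NCI 60 human tumour cell line panel. Cells exposed for 48 h, growth read by sulforhodamine B. Compounds were first screened at a single 10 µM dose, and those meeting preset threshold inhibition criteria went on to the 5-dose screen. GI50 is the molar concentration giving 50% growth inhibition.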

MDA-MB-231 = assay: Cytotoxicity against human MDA-MB-231 cells assessed as growth inhibition after 48 hrs by SRB assay; assay type: functional; details: MDA-MB-231, 48 h; summary of the method: as §2
SN12C = assay: Cytotoxicity against human SN12C cells assessed as growth inhibition after 48 hrs by SRB assay; assay type: functional; summary of the method: as §2
HL-60(TB) = assay: Cytotoxicity against human HL-60(TB) cells assessed as growth inhibition after 48 hrs by SRB assay; assay type: functional; details: HL-60, 48 h
Summary of the method: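 NCI 60-human-cancer-cell-line screen; only compounds meeting predetermined threshold inhibition criteria in the single-dose test went on to the 5-dose screen. Cells exposed for 48 h and growth read by sulforhodamine B assay. GI50 is the molar concentration giving 50% growth inhibition of tumour cells.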

KM12 = assay: Cytotoxicity against human KM12 cells assessed as growth inhibition after 48 hrs by SRB assay; assay type: functional; details: KM12, 48 h; summary of the method: as §2
Hs-578T = assay: Cytotoxicity against human Hs578T cells assessed as growth inhibition after 48 hrs by SRB assay; assay type: functional; summary of the method: as §2
HCT-15 = assay: Cytotoxicity against human HCT15 cells assessed as growth inhibition after 48 hrs by SRB assay; assay type: functional; details: HCT-15, 48 h; summary of the method: as §2
SF-268 = assay: Cytotoxicity against human SF268 cells assessed as growth inhibition after 48 hrs by SRB assay; assay type: functional; details: SF-268, 48 h; summary of the method: as §2
SF-539 = assay: Cytotoxicity against human SF539 cells assessed as growth inhibition after 48 hrs by SRB assay; assay type: functional; details: SF-539, 48 h; summary of the method: as §2
BT-549 = assay: Cytotoxicity against human BT549 cells assessed as growth inhibition after 48 hrs by SRB assay; assay type: functional; details: BT-549, 48 h; summary of the method: as §2
OVCAR-3 = assay: Cytotoxicity against human OVCAR3 cells assessed as growth inhibition after 48 hrs by SRB assay; assay type: functional; details: OVCAR-3, 48 h; summary of the method: as §2
NCI-H522 = assay: Cytotoxicity against human NCI-H522 cells assessed as growth inhibition after 48 hrs by SRB assay; assay type: functional; details: NCI-H522, 48 h; summary of the method: as §2
SK-OV-3 = assay: Cytotoxicity against human SKOV3 cells assessed as growth inhibition after 48 hrs by SRB assay; assay type: functional; details: SK-OV-3, 48 h; summary of the method: as §2
SNB-75 = assay: Cytotoxicity against human SNB75 cells assessed as growth inhibition after 48 hrs by SRB assay; assay type: functional; details: SNB-75, 48 h; summary of the method: as §2
SW-620 = assay: Cytotoxicity against human SW620 cells assessed as growth inhibition after 48 hrs by SRB assay; assay type: functional; details: SW-620, 48 h; summary of the method: as §2
Malme-3M = assay: Cytotoxicity against human MALME-3M cells assessed as growth inhibition after 48 hrs by SRB assay; assay type: functional; summary of the method: as §2
MDA-MB-435 [1] = assay: Cytotoxicity against human MDA-MB-435 cells assessed as growth inhibition after 48 hrs by SRB assay; assay type: functional; details: MDA-MB-435, 48 h; summary of the method: as §2
ACHN = assay: Cytotoxicity against human ACHN cells assessed as growth inhibition after 48 hrs by SRB assay; assay type: functional; summary of the method: as §2
DU-145 = assay: Cytotoxicity against human DU145 cells assessed as growth inhibition after 48 hrs by SRB assay; assay type: functional; details: DU-145, 48 h; summary of the method: as §2
NCI-H460 = assay: Cytotoxicity against human NCI-H460 cells assessed as growth inhibition after 48 hrs by SRB assay; assay type: functional; details: NCI-H460, 48 h; summary of the method: as §2
K562 = assay: Cytotoxicity against human K562 cells assessed as growth inhibition after 48 hrs by SRB assay; assay type: functional; details: K562, 48 h; summary of the method: as §2
SR [2] = assay: Cytotoxicity against human SR cells assessed as growth inhibition after 48 hrs by SRB assay; assay type: functional; summary of the method: as §2
NCI-H23 = assay: Cytotoxicity against human NCI-H23 cells assessed as growth inhibition after 48 hrs by SRB assay; assay type: functional; details: NCI-H23, 48 h; summary of the method: as §2
SNB-19 = assay: Cytotoxicity against human SNB19 cells assessed as growth inhibition after 48 hrs by SRB assay; assay type: functional; details: SNB-19, 48 h; summary of the method: as §2
PC-3 = assay: Cytotoxicity against human PC3 cells assessed as growth inhibition after 48 hrs by SRB assay; assay type: functional; details: PC-3, 48 h; summary of the method: as §2
NCI/ADR-RES = assay: Cytotoxicity against human NCI/ADR-RES cells assessed as growth inhibition after 48 hrs by SRB assay; assay type: functional; summary of the method: as §2
M14 = assay: Cytotoxicity against human M14 cells assessed as growth inhibition after 48 hrs by SRB assay; assay type: functional; details: M14, 48 h; summary of the method: as §2
CCRF-CEM = assay: Cytotoxicity against human CCRF-CEM cells assessed as growth inhibition after 48 hrs by SRB assay; assay type: functional; summary of the method: as §2
[3] = Inhibition of sheep brain tubulin assembly by DAPI staining-based fluorescence assay; parameters: species or system Ovis aries; summary of the method: as §1
SR [4] = assay: Cytotoxicity against human SR cells assessed as growth inhibition at 10 uM after 48 hrs by SRB assay; assay type: functional; details: read-out: GI
Summary of the method: (§3)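 Single-dose NCI 60-cell screen at 10 µM with 48 h exposure and sulforhodamine B read-out. Values are percentage growth per cell line. A summary ratio counts cell lines with 0–50% growth over all cell lines tested.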

MDA-MB-435 [5] = assay: Cytotoxicity against human MDA-MB-435 cells assessed as growth inhibition at 10 uM after 48 hrs by SRB assay; assay type: functional; details: MDA-MB-435, 48 h, read-out: GI; summary of the method: as §3

With `COc1ccc(C(=O)c2cc(F)c(F)c(OC)c2F)cc1OC(=O)CCl` the inhibition (Ovis aries) was 46%.

`COc1cc(C(=O)c2cc(OC)c(OC)c(OC)c2)c(OC)cc1F` gave an inhibition (Ovis aries) of 77%, a GI50 (RXF 393) of 144 nM and a GI50 (MDA-MB-231) of 388 nM. It also gave a GI50 (SN12C) of 602 nM, a GI50 (HL-60(TB)) of 203 nM and a GI50 (KM12) of 50 nM. For the same compound, the GI50 (Hs-578T) was 194 nM, the GI50 (HCT-15) was 55 nM and the GI50 (SF-268) was 748 nM. For the same compound, the GI50 (SF-539) was 164 nM, the GI50 (BT-549) was 365 nM and the GI50 (OVCAR-3) was 45 nM. It also gave a GI50 (NCI-H522) of 102 nM, a GI50 (SK-OV-3) of 213 nM and a GI50 (SNB-75) of 109 nM. The GI50 (SW-620) was 63 nM, the GI50 (Malme-3M) was 433 nM and the GI50 (MDA-MB-435 [1]) was 25 nM. The GI50 (ACHN) was 693 nM, the GI50 (DU-145) was 257 nM and the GI50 (NCI-H460) was 115 nM. It also gave a GI50 (K562) of 46 nM, a GI50 (SR [2]) of 43 nM and a GI50 (NCI-H23) of 421 nM. The GI50 (SNB-19) was 419 nM, the GI50 (PC-3) was 207 nM and the GI50 (NCI/ADR-RES) was 68 nM. It also gave a GI50 (M14) of 72 nM, a GI50 (CCRF-CEM) of 192 nM and a pIC50 [3] of 4.62.

In the case of `C=C(c1cc(OC)c(OC)c(OC)c1)c1cc(OC)c(F)cc1OC`, the inhibition (Ovis aries) was 44%, the GI50 (RXF 393) was 2160 nM and the GI50 (MDA-MB-231) was 945 nM. The GI50 (SN12C) was 498 nM, the GI50 (HL-60(TB)) was 273 nM and the GI50 (KM12) was 568 nM. It also gave a GI50 (Hs-578T) of 2190 nM, a GI50 (HCT-15) of 666 nM and a GI50 (SF-268) of 2670 nM. The GI50 (SF-539) was 2160 nM, the GI50 (BT-549) was 4120 nM and the GI50 (OVCAR-3) was 521 nM. The GI50 (NCI-H522) was 601 nM, the GI50 (SK-OV-3) was 1050 nM and the GI50 (SNB-75) was 920 nM. For the same compound, the GI50 (SW-620) was 587 nM, the GI50 (Malme-3M) was over 10000 nM and the GI50 (MDA-MB-435 [1]) was 260 nM. It also gave a GI50 (ACHN) of 6540 nM, a GI50 (DU-145) of 2440 nM and a GI50 (NCI-H460) of 1220 nM. It also gave a GI50 (K562) of 340 nM, a GI50 (SR [2]) of 455 nM and a GI50 (NCI-H23) of 2200 nM. For the same compound, the GI50 (SNB-19) was 3300 nM, the GI50 (PC-3) was 2240 nM and the GI50 (NCI/ADR-RES) was 375 nM. For the same compound, the GI50 (M14) was 547 nM and the GI50 (CCRF-CEM) was 1100 nM.

Compound `C=C(c1ccc(OC)c(O)c1)c1cc(F)c(F)c(OC)c1F` has an inhibition (Ovis aries) of 77%, a GI50 (RXF 393) of 176 nM and a GI50 (MDA-MB-231) of 94 nM. It also gave a GI50 (SN12C) of 209 nM, a GI50 (HL-60(TB)) of 23 nM and a GI50 (KM12) of 47 nM. The GI50 (Hs-578T) was 52 nM, the GI50 (HCT-15) was 45 nM and the GI50 (SF-268) was 75 nM. It also gave a GI50 (SF-539) of 31 nM, a GI50 (BT-549) of 61 nM and a GI50 (OVCAR-3) of 217 nM. The GI50 (NCI-H522) was 25 nM, the GI50 (SK-OV-3) was 94 nM and the GI50 (SNB-75) was 55 nM. It also gave a GI50 (SW-620) of 45 nM, a GI50 (Malme-3M) of 44 nM and a GI50 (MDA-MB-435 [1]) of 19 nM. For the same compound, the GI50 (ACHN) was 67 nM, the GI50 (DU-145) was 139 nM and the GI50 (NCI-H460) was 343 nM. For the same compound, the GI50 (K562) was 37 nM, the GI50 (SR [2]) was 15 nM and the GI50 (NCI-H23) was 385 nM. For the same compound, the GI50 (SNB-19) was 67 nM, the GI50 (PC-3) was 140 nM and the GI50 (NCI/ADR-RES) was 38 nM. The GI50 (M14) was 38 nM, the GI50 (CCRF-CEM) was 37 nM and the pIC50 [3] was 4.37.

In the case of `COc1ccc(C(=O)c2cc(OC)c(OC)c(OC)c2N)cc1F`, the pIC50 [3] was 5.70.

`COc1cc(C(=O)c2cc(OC)c(O)c(OC)c2)c(OC)cc1F` gave an inhibition (Ovis aries) of 48%, an inhibition of growth at 10 µM (SR [4]) of 22% and an inhibition of growth at 10 µM (MDA-MB-435 [5]) of 21%.

Compound `COc1ccc(C(=O)c2cc(OC)c(OC)c(OC)c2)cc1O` [PHENSTATIN] has an inhibition (Ovis aries) of 99%, a GI50 (OVCAR-3) of 2 nM and a GI50 (DU-145) of 34 nM. For the same compound, the GI50 (NCI-H460) was 6 nM and the pIC50 [3] was 5.46.
